Experimental data of several laboratories.
ABL1 E255K: Tyrosine-protein kinase ABL1 (ABL1, Homo sapiens, UniProt P00519, E255K)
ABL1 non-phosphorylated: Tyrosine-protein kinase ABL1, non-phosphorylated (ABL1, Homo sapiens, UniProt P00519)
ABL1 Q252H: Tyrosine-protein kinase ABL1 (ABL1, Homo sapiens, UniProt P00519, Q252H)
ABL1 phosphorylated: Tyrosine-protein kinase ABL1, phosphorylated (ABL1, Homo sapiens, UniProt P00519)
ABL1 F317I non-phosphorylated: Tyrosine-protein kinase ABL1, non-phosphorylated (ABL1, Homo sapiens, UniProt P00519, F317I)
ABL1 M351T phosphorylated: Tyrosine-protein kinase ABL1, phosphorylated (ABL1, Homo sapiens, UniProt P00519, M351T)
ABL1 E255K phosphorylated: Tyrosine-protein kinase ABL1, phosphorylated (ABL1, Homo sapiens, UniProt P00519, E255K)
ABL1 F317L phosphorylated: Tyrosine-protein kinase ABL1, phosphorylated (ABL1, Homo sapiens, UniProt P00519, F317L)
ABL1 M351T: Tyrosine-protein kinase ABL1 (ABL1, Homo sapiens, UniProt P00519, M351T)
ABL1 H396P non-phosphorylated: Tyrosine-protein kinase ABL1, non-phosphorylated (ABL1, Homo sapiens, UniProt P00519, H396P)
ABL1 Q252H non-phosphorylated: Tyrosine-protein kinase ABL1, non-phosphorylated (ABL1, Homo sapiens, UniProt P00519, Q252H)
ABL1 H396P phosphorylated: Tyrosine-protein kinase ABL1, phosphorylated (ABL1, Homo sapiens, UniProt P00519, H396P)

| Structure (SMILES) | target | assay | setting | remaining binding [%] |
| --- | --- | --- | --- | --- |
| COc1ccnn2ncc(-c3ccnc(N(C)C)n3)c12 | ABL1 E255K | binding | 1 µM | 86 |
| O=C(O)[C@H]1[C@H](Cn2nnc3ccccc3c2=O)CC[C@@H]1C(=O)c1ccc(OCCC2CCOCC2)cc1 | ABL1 non-phosphorylated | cell-free assay, competition with immobilised ligand | 1 µM | 80 |
| Cc1cnn2ncc(-c3ccnc(N(C)C)n3)c2c1 | ABL1 Q252H | binding | 1 µM | 100 |
| N#Cc1ccccc1CSc1nnc2c(n1)[nH]c1ccccc12 | ABL1 phosphorylated | binding, competition with immobilised ligand | 10 µM | 94 |
| O=C(c1ccc(Nc2nccc(-c3cc4ccccc4s3)n2)cc1)N1CCC(N2CCCC2)CC1 | ABL1 F317I non-phosphorylated | binding, competition with immobilised ligand | 1 µM | 92 |
| Cc1nc(Cc2cccc(C(F)(F)F)c2)sc1-c1ccc(C(N)=O)nc1 | Tyrosine-protein kinase ABL1, phosphorylated (ABL1, Homo sapiens, UniProt P00519, Q252H) | cell-free assay, competition with immobilised ligand | 1 µM | 100 |
| COc1cnc(Nc2cccc(S(N)(=O)=O)c2)nc1N1CCN(c2ccccc2)CC1 | ABL1 M351T phosphorylated | binding, competition with immobilised ligand | 1 µM | 98 |
| O=C(Nc1c[nH]nc1C(=O)NC1CCNCC1)c1cc(F)cc(F)c1 | ABL1 E255K phosphorylated | binding, competition with immobilised ligand | 1 µM | 100 |
| O=C(NCCCN1CCOCC1)c1ccc(Nc2nccc(-c3cc4ccccc4s3)n2)cc1 | ABL1 E255K phosphorylated | binding, competition with immobilised ligand | 1 µM | 45 |
| CCS(=O)(=O)c1cc2cc(C[C@](O)(CC(C)(C)c3ccc(F)cc3C(N)=O)C(F)(F)F)[nH]c2cn1 | ABL1 F317L phosphorylated | cell-free assay, competition with immobilised ligand | 1 µM | 90 |
| CN1CCN(c2ccc(Nc3nccc(-c4cccc([N+](=O)[O-])c4)n3)cc2C(F)(F)F)CC1 | ABL1 E255K | binding | 10 µM | 5.8 |
| CC1CCCN1c1nccc(-c2cnn3ncccc23)n1 (centres unmarked) | ABL1 M351T | binding | 1 µM | 98 |
| CC(=O)Nc1c(C(C)=O)c(=O)n(C)c2nc(-c3ccc(Cl)cc3Cl)c(-c3ccc(Cl)cc3)cc12 | ABL1 F317L phosphorylated | cell-free assay, competition with immobilised ligand | 1 µM | 100 |
| c1cncc(-c2cccc(Nc3nccc(NC4CCCCC4)n3)c2)c1 | ABL1 F317I non-phosphorylated | binding, competition with immobilised ligand | 10 µM | 100 |
| CCOCCn1cc(C(=O)Nc2ccc(-n3nc(-c4cccnc4)cc3C(F)(F)F)cn2)ccc1=O | Tyrosine-protein kinase ABL1, phosphorylated (ABL1, Homo sapiens, UniProt P00519, T315I) | cell-free assay, competition with immobilised ligand | 1 µM | 96 |
| C[C@@H]1CCN(c2nccc(-c3cnn4ncccc34)n2)C1 | ABL1 phosphorylated | binding | 1 µM | 61 |
| Nc1ncc2c(n1)-c1c([nH]c3ccc(C#CC4CC4)cc13)CCCC2 | ABL1 non-phosphorylated | binding, competition with immobilised ligand | 1 µM | 95 |
| CCN1CCN(Cc2ccc(C(=O)Nc3ccc(C)c(Oc4ccc5c(c4)CC(=O)N5)c3)cc2C(F)(F)F)CC1 | ABL1 M351T phosphorylated | binding, competition with immobilised ligand | 1 µM | 55 |

| Structure (SMILES) | target | assay | setting | remaining binding [%] |
| --- | --- | --- | --- | --- |
| O=C(c1ccc(Nc2ncc(Cl)c(-c3cc4ccccc4s3)n2)cc1)N1CCC(N2CCCC2)CC1 | ABL1 F317L phosphorylated | binding, competition with immobilised ligand | 1 µM | 54 |
| CN(C)c1nccc(-c2cnn3ncccc23)n1 | ABL1 non-phosphorylated | binding, competition with immobilised ligand | 1 µM | 98 |
| O=C(c1ccc(Nc2ncc(Cl)c(-c3ccc(Cl)s3)n2)cc1)N1CCC(N2CCCC2)CC1 | ABL1 H396P non-phosphorylated | binding, competition with immobilised ligand | 1 µM | 0.35 |
| CN(c1nccc(-c2cnn3ncccc23)n1)C1CC1 | ABL1 Q252H | binding | 1 µM | 100 |
| CSc1cccnc1N1CCN(Cc2nc3ccccc3[nH]2)CC1 | Tyrosine-protein kinase ABL1, non-phosphorylated (ABL1, Homo sapiens, UniProt P00519, F317L) | cell-free assay, competition with immobilised ligand | 1 µM | 100 |
| COc1ncc2cc3ccccc3nc2c1C#N | ABL1 Q252H non-phosphorylated | cell-free assay, competition with immobilised ligand | 5 µM | 100 |
| O=C(NCCCN1CCOCC1)c1ccc(Nc2ncc(Cl)c(-c3ccc(Cl)s3)n2)cc1 | ABL1 H396P phosphorylated | binding, competition with immobilised ligand | 1 µM | 32 |
| O=C(NS(=O)(=O)c1ccc(NCC2CCOCC2)c([N+](=O)[O-])c1)c1ccc(N2CCN(Cc3ccc(C(F)(F)F)cc3-c3ccc(Cl)cc3)CC2)cc1Oc1cnc2[nH]ccc2c1 | ABL1 M351T phosphorylated | cell-free assay, competition with immobilised ligand | 1 µM | 100 |
| CNC(=O)[C@@H]1CC[C@@H](n2c(-c3ccc4cnccc4c3)nc3ccc(C(=O)NCc4cccc(C(N)=O)c4)cc32)C1 | ABL1 non-phosphorylated | binding, competition with immobilised ligand | 1 µM | 69 |
| Cc1cnc(Nc2ccc(C(=O)N3CCC(N4CCCC4)CC3)cc2)nc1-c1cc2ccccc2s1 | ABL1 M351T phosphorylated | binding, competition with immobilised ligand | 1 µM | 1.4 |
| COc1cnc(Nc2cccc(S(N)(=O)=O)c2)nc1N1CCN(c2ccccc2)C(=O)C1 | ABL1 Q252H non-phosphorylated | binding, competition with immobilised ligand | 1 µM | 95 |
| c1cnn2ncc(-c3ccnc(N4CCC45COC5)n3)c2c1 | ABL1 M351T | binding | 1 µM | 48 |
| C=CC(=O)N1CCC(C(=O)NCC(=O)N2CCN(c3nc(-c4cnc(N)nc4C(F)F)nc(N4CCOCC4)n3)CC2)CC1 | ABL1 M351T phosphorylated | binding, competition with immobilised ligand | 1 µM | 99 |
| C[C@@H](c1ccc(-n2cnc3c(N)ncnc32)cc1)N1CCc2nn(C)c(Cc3ccccc3)c2C1=O | ABL1 phosphorylated | binding, competition with immobilised ligand | 0.1 µM | 90 |
| O=C(NCC1CCOCC1)c1n[nH]cc1NC(=O)c1c(F)cccc1F | ABL1 H396P non-phosphorylated | binding, competition with immobilised ligand | 1 µM | 76 |
| CCOC(=O)c1cc2cc(-c3cc(C(=O)NCc4ccc(C(=O)O)cc4)nn3C)ccc2[nH]1 | ABL1 H396P phosphorylated | cell-free assay, competition with immobilised ligand | 0.1 µM | 85 |
| N[C@@H]1CCN(c2nccc(-c3cnn4ncccc34)n2)C1 | Tyrosine-protein kinase ABL1 (ABL1, Homo sapiens, UniProt P00519, F317I) | binding | 1 µM | 100 |
